SIRT5 inh: blocks human SIRT5 desuccinylation of peptide; 1.1% of 330,000 active; Purified SirT5, succinyl-peptide AMC, trypsin-coupled fluorescence; Q9NXA8; AID 652115; inhibition, % at 15 µM; in the data active = inhibition above about 15%; inconclusive = no clear call, values can overlap the other calls
Target sequence (Q9NXA8 whole entry, looked up): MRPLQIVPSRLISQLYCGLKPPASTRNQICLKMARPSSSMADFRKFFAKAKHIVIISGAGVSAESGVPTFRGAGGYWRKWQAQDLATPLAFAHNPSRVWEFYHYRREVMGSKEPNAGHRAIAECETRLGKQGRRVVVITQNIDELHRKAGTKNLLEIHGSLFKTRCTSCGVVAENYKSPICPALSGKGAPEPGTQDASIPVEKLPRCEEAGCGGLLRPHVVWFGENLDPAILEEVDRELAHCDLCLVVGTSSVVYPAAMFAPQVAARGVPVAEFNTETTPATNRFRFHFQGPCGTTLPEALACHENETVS
DENV2 CPE rescue: inhibitors of DENV2 cytopathic effect; DENV2-infected cells, cytopathic effect rescue, plate reader; CPE inhibition, % at 9.99 µM; 1.7% of 350,000 active; AID 651640; in the data active = CPE inhibition above about 20%, passing the limit was not always enough; inconclusive = no clear call, values can overlap the other calls; tested in BHK-21 cells;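 note: 0% = median of neutral control wells and 100% = median of positive control wells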
ERAP1 inh: blocks human ERAP1 aminopeptidase activity | inhibition, % at 10.7 µM | 0.15% of 340,000 active | recombinant ERAP1, Leu-AMC fluorescence, 60 min | Q9NZ08 | AID 652197;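 active = mean replicate inhibition of at least 30%, or all replicates individually reaching that 30% level; inactive = mean below 30% and not every replicate reaching it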;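 note: 0% = neutral control wells and 100% = L-leucinethiol positive control wells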
S100A4 MyoIIA: blocks human S100A4 binding to myosin IIA peptide; 0.14% of 360,000 active; S100A4/TAMRA-MyoIIA peptide fluorescence polarization; inhibition, % at 10.7 µM; P26447;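 active = mean inhibition of at least 70% across replicates, with every replicate also reaching that level; inconclusive = mean inhibition reaches 70% but some replicates fall short; inactive = mean inhibition below 70%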
Target sequence (P26447 whole entry, looked up): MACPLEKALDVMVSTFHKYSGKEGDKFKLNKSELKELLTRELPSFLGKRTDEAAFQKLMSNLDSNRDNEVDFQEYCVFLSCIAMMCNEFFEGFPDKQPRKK
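Material: human S100A4 monomer with TAMRA-labelled myosin IIA peptide; buffer or medium: HEPES pH 7.2 with CaCl2, KCl, NaCl, DTT, Triton; compound dosing: one concentration per compound; schedule: 5 min incubation before reading; benchmarks: neutral control DMSO, positive control TFP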
CAL PDZ FP-1: inhibitors of human CAL PDZ peptide binding | inhibition, % at 24.9 µM | 0.92% of 300,000 active | purified CAL PDZ, TMR-peptide fluorescence polarization, 1 h | Q9HD26;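 active = mean inhibition of at least 30% with at least half of replicates also reaching 30%; inconclusive = no clear call, values can overlap the other calls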;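 note: 0% = DMSO neutral control and 100% = excess unlabeled competitor peptide PRC23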
CAL PDZ FP-2: human CAL PDZ-peptide interaction inhibition | 0.02% of 330,000 active | inhibition, % at 20 µM | purified CAL PDZ, TMR-peptide fluorescence polarization, 1 h | Q9HD26 | AID 504414;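 active = highest replicate inhibition of at least 40%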;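 note: plate controls were DMSO neutral control wells for no effect and unlabeled competitor peptide control wells for full effect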
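Control set: unlabelled peptide and DMSO controls / Material: purified CerCALP PDZ construct / Timing: 1 h incubation at room temperature before polarization reading / Doses: 20 µM, one dose / Detection: fluorescence polarization (mP)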
The depositor's hits bear a star; ? = inconclusive; / = no result given; ! = not confirmed by another sample. Only some compounds are listed: those with a hit (about 2.9% of all), similar ones and a draw of the others.

SMILES | SIRT5 inh | DENV2 CPE rescue | ERAP1 inh | S100A4 MyoIIA | CAL PDZ FP-1 | CAL PDZ FP-2
Cc1noc(C)c1S(=O)(=O)Nc1cccc2c1O[C@H](CN(C)C(=O)NC(C)C)[C@H](C)CN([C@@H](C)CO)C2=O | 3 | 88* | -1 | -5 | / | /
C[C@@H]1CN([C@H](C)CO)C(=O)c2cccc(N(C)C)c2O[C@@H]1CN(C)C(=O)Nc1ccc2c(c1)OCO2 | 9 | 27* | / | 8 | / | /
COc1ccccc1NC(=O)CNc1ccc(F)c(Cl)c1 | 31* | 1 | 2 | -21 | -5 | -1
CCNC(=O)C[C@H]1CC[C@@H]2[C@H](COC[C@H](O)CN2C(=O)Nc2ccc(Cl)c(Cl)c2)O1 | 4 | -8 | 0 | 0 | / | /
CCCCCC(=O)Nc1nc(C)c(-c2csc(Nc3cc(Cl)ccc3OC)n2)s1 | 24* | -3 | 0 | -6 | -5 | -1
COc1ccc(S(=O)(=O)NC(Cc2ccccc2)C(=O)O)cc1 (centres undefined) | -4 | -4 | -2 | -2 | 2 | 0
COc1ccc(NC(=O)Nc2ccc3c(c2)C(=O)N([C@@H](C)CO)C[C@@H](C)[C@H](CN(C)Cc2ccccc2)OCCCC[C@@H](C)O3)cc1 | -1 | 11 | 0 | -5 | / | /
C[C@H](CO)N1C[C@H](C)[C@H](CN(C)C(=O)Nc2ccc3c(c2)OCO3)Oc2c(NS(=O)(=O)c3ccc(F)cc3)cccc2C1=O | -4 | -9 | 0 | 4 | / | /
CC(=O)NC(CC(=O)N1CCN(C(C)=O)CC1)c1ccccc1 (centres undefined) | 25* | -5 | 1 | 1 | -1 | -1
C[C@@H]1CCCCO[C@@H](CN(C)CC2CC2)[C@@H](C)CN([C@H](C)CO)C(=O)c2cc(NC(=O)Nc3ccc(F)cc3)ccc2O1 | -3 | 78* | 1 | -2 | / | /
CC(C)NC(=O)Nc1ccc2c(c1)CC(=O)N([C@@H](C)CO)C[C@H](C)[C@@H](CN(C)Cc1ccc(C(=O)O)cc1)O2 | -2 | ? | 1 | 5 | / | /
COc1ccc2c3c([nH]c2c1)[C@@H](CO)N(C(=O)c1ccccc1)CC31CN(C(=O)c2cccc(F)c2)C1 | 2 | 17 | 1 | 1 | / | /
CC(C)NC(=O)Nc1ccc2c(c1)C(=O)N([C@H](C)CO)C[C@@H](C)[C@@H](CN(C)Cc1ccc(C(F)(F)F)cc1)OCCCC[C@H](C)O2 | 3 | 1 | 2 | 2 | / | /
F[B-](F)(F)COc1ccccc1 | -1 | 36* | -2 | 5 | -2 | -1
CN(C)C(=O)[C@H]1[C@H](CO)[C@H]2Cn3c(ccc(C4=CCCCC4)c3=O)[C@@H]1N2Cc1ccccc1F | -2 | -16 | / | / | / | /
COc1ccc(OCC(=O)Nc2ccc(S(=O)(=O)Nc3cc(C)on3)cc2)cc1 | -4 | 2 | 1 | -2 | -2 | -2
COCC(=O)Nc1ccc2c(c1)C(=O)N(C)C[C@@H](OC)[C@@H](C)CN(C(=O)Cc1cccnc1)[C@@H](C)CO2 | 2 | -1 | 1 | -4 | / | /
C[C@H]1CCCCO[C@@H](CN(C)Cc2ccc(C(F)(F)F)cc2)[C@@H](C)CN([C@@H](C)CO)C(=O)c2cc(NS(=O)(=O)c3ccccc3)ccc2O1 | 12 | 0 | -2 | -7 | / | /
C[C@@H]1CN([C@@H](C)CO)C(=O)c2cc(NS(=O)(=O)c3ccccc3)ccc2O[C@H]1CN(C)C(=O)Nc1cccc2ccccc12 | -3 | 27* | 0 | -2 | / | /
Cc1ccc(S(=O)(=O)Nc2ccc3c(c2)C(=O)N([C@@H](C)CO)C[C@@H](C)[C@@H](CN(C)Cc2ccc(C(=O)O)cc2)OCCCC[C@H](C)O3)cc1 | -1 | -2 | -3 | 55 | / | /
CCCC#Cc1ccc([C@@H]2[C@@H](CO)N(C(=O)C3CC3)[C@H]2C#N)cc1 | 4 | 63* | -2 | 34 | / | /
O=C(O)C1CCCCC1C(=O)Nc1ccc(S(=O)(=O)N2CCCC2)cc1 (centres undefined) | 17* | 2 | -6 | 0 | -2 | -2
COc1ccc(C)cc1S(=O)(=O)N(C)CC(=O)N1CCN(C)CC1 | / | / | / | / | -1 | -2
CC1CCC(NC(=O)c2nn(C)c3c2CSc2ccccc2-3)CC1 (centres undefined) | 0 | 13 | 1 | -5 | 70* | -2
Cc1nc(C(F)(F)F)ccc1C(=O)N1CCC1(C)C(=O)NS(=O)(=O)c1ccc(C#N)cc1 (centres undefined) | -3 | 31* | -5 | -2 | / | /
SMILES | SIRT5 inh | DENV2 CPE rescue | ERAP1 inh | S100A4 MyoIIA | CAL PDZ FP-1 | CAL PDZ FP-2
CCC(=O)N[C@H]1CC[C@H](CCn2cc(CN(C)C)nn2)O[C@H]1CO | 1 | 3 | 2 | 16 | / | /
Cc1noc(C)c1S(=O)(=O)Nc1cccc2c1O[C@@H](CN(C)S(=O)(=O)c1cccs1)[C@@H](C)CN([C@H](C)CO)C2=O | 6 | 3 | 1 | -1 | / | /
C[C@H](CO)N1C[C@H](C)[C@H](CN(C)C(=O)Nc2ccccc2)Oc2c(NS(C)(=O)=O)cccc2C1=O | -5 | 2 | -1 | -8 | / | /
C/C=C/c1ccc([C@@H]2[C@@H](CO)N[C@@H]2CN(C(=O)C2CCC2)C(C)C)cc1 | -1 | -10 | 3 | -7 | / | /
C[C@@H]1CN([C@H](C)CO)C(=O)c2cc(C#Cc3ccncc3)cnc2O[C@@H]1CN(C)C(=O)CN(C)C | -4 | -2 | 0 | 3 | / | /
Cc1cc(C(=O)N2CCCC(Nc3ccc(C(C)C)cc3)C2)nn1C (centres undefined) | -2 | 7 | -5 | -2 | -5 | -2
O=C(O)C1=C2C(=O)Nc3cccc(c32)C2(C1)C(=O)Nc1ccccc12 (centres undefined) | 35* | 14 | -1 | -9 | / | /
C[C@@H]1CN([C@@H](C)CO)C(=O)c2cc(NS(=O)(=O)c3cn(C)cn3)ccc2O[C@@H](C)CCCCO[C@H]1CN(C)Cc1ccncc1 | 0 | 70* | -1 | -9 | / | /
COc1ccc(NC(=O)c2cc(F)c(F)cc2Cl)cc1Cl | -2 | 13 | 1 | 2 | -8 | -4
COc1ccc(CN(C)C[C@H]2OCCCC[C@@H](C)Oc3ccc(NC(=O)Nc4ccc(F)cc4)cc3C(=O)N([C@@H](C)CO)C[C@@H]2C)cc1 | 100* | 9 | 2 | 8 | / | /
CS(=O)(=O)N1CC2(C1)[C@@H](c1ccccc1)[C@@H](CO)N2Cc1ccccc1 | 0 | 28* | 1 | -20 | / | /
C[C@H]1CN([C@@H](C)CO)C(=O)Cc2cc(NC(=O)CCCCCC(=O)Nc3ccccc3N)ccc2O[C@H]1CN(C)Cc1ccc(Oc2ccccc2)cc1 | 20* | ? | 1 | 7 | / | /
COC(=O)C[C@@H]1C=C[C@H](NS(=O)(=O)c2ccc(OC)cc2)[C@@H](CO)O1 | 1 | 10 | -2 | 6 | / | /
O=C(C[C@@H]1C[C@@H]2c3cc(NC(=O)c4ccc5c(c4)OCO5)ccc3O[C@@H]2[C@H](CO)O1)NC1CCCC1 | 1 | 38* | -2 | -14 | / | /
CCCNC(=O)N1CC2(CCN(Cc3cccc(F)c3)CC2)c2c([nH]c3cc(OC)ccc23)[C@@H]1CO | 4 | 6 | -3 | -3 | / | /
Cc1ccc(S(=O)(=O)N[C@@H]2CC[C@@H](CCNC(=O)c3ccc4c(c3)OCO4)O[C@H]2CO)cc1 | 2 | 1 | -5 | 4 | / | /

Bioassay records deposited in PubChem by Broad Institute.
